Laboratory results reported in ChEMBL document CHEMBL4033643, “Synthesis and in vitro antitumour activity of crassalactone D, its stereoisomers and novel cinnamic ester derivatives” (Eur J Med Chem, 2017).
pIC50: −log10 of the molar value. Activity calls are given as the source filed them. The rule behind the calls is not given here.

Legend:
K562 [1] = experiment: Cell cycle arrest in human K562 cells assessed as total cell levels at G0/G1 phase at IC50 after 72 hrs by propidium iodide staining based flow cytometry (reference value: 39.97%); type: functional
K562 [2] = experiment: Cytotoxicity against human K562 cells assessed as reduction in cell viability after 72 hrs by MTT assay; type: functional, cell-based; conditions: K562, 72 h
K562 [3] = experiment: Induction of apoptosis in human K562 cells assessed as specific necrosis by Annexin V-FITC/propidium iodide staining based flow cytometry; type: functional; set-up: concentration or dose not given beside the values
MDA-MB-231 = experiment: Cytotoxicity against human MDA-MB-231 cells assessed as reduction in cell viability after 72 hrs by MTT assay; type: functional, cell-based; conditions: MDA-MB-231, 72 h
MRC5 = experiment: Cytotoxicity against human MRC5 cells assessed as reduction in cell viability after 72 hrs by MTT assay; type: cell-based; conditions: MRC5, 72 h
K562 [4] = experiment: Induction of apoptosis in human K562 cells assessed as total necrotic cells by Annexin V-FITC/propidium iodide staining based flow cytometry (reference value: 0.23%); type: functional
K562 [5] = experiment: Induction of apoptosis in human K562 cells assessed as gated early apoptotic cells by Annexin V-FITC/propidium iodide staining based flow cytometry (reference value: 3.18%); type: functional
K562 [6] = experiment: Cell cycle arrest in human K562 cells assessed as total cell levels at M4 phase at IC50 after 72 hrs by propidium iodide staining based flow cytometry (reference value: 0.50%); type: functional
K562 [7] = experiment: Induction of apoptosis in human K562 cells assessed as gated necrotic cells by Annexin V-FITC/propidium iodide staining based flow cytometry (reference value: 0.24%); type: functional
K562 [8] = experiment: Cell cycle arrest in human K562 cells assessed as accumulation at G2/M phase at IC50 after 72 hrs by propidium iodide staining based flow cytometry (reference value: 19.01%); type: functional
K562 [9] = experiment: Cell cycle arrest in human K562 cells assessed as accumulation at S phase at IC50 after 72 hrs by propidium iodide staining based flow cytometry (reference value: 41.03%); type: functional
Jurkat = experiment: Cytotoxicity against human Jurkat cells assessed as reduction in cell viability after 72 hrs by MTT assay; type: functional, cell-based
Raji = experiment: Cytotoxicity against human Raji cells assessed as reduction in cell viability after 72 hrs by MTT assay; type: functional, cell-based
K562 [10] = experiment: Induction of apoptosis in human K562 cells assessed as decrease in Bcl-2 expression level by Western blot analysis; type: functional, cell-based
Method in brief: (§1)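 Western blot of treated K562 cells for Bcl-2, Bax, activated caspase 3 and cleaved PARP (85 kDa fragment). Blots developed by ECL, with band expression quantified by densitometry against an untreated control sample.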

K562 [11] = experiment: Induction of apoptosis in human K562 cells assessed as gated late apoptotic cells by Annexin V-FITC/propidium iodide staining based flow cytometry (reference value: 0.88%); type: functional
K562 [12] = experiment: Induction of apoptosis in human K562 cells assessed as specific apoptosis by Annexin V-FITC/propidium iodide staining based flow cytometry; type: functional; set-up: concentration or dose not given beside the values
K562 [13] = experiment: Cell cycle arrest in human K562 cells assessed as total cell levels at S phase at IC50 after 72 hrs by propidium iodide staining based flow cytometry (reference value: 36.49%); type: functional
K562 [14] = experiment: Cell cycle arrest in human K562 cells assessed as accumulation at G0/G1 phase at IC50 after 72 hrs by propidium iodide staining based flow cytometry (reference value: 38.48%); type: functional
K562 [15] = experiment: Induction of apoptosis in human K562 cells assessed as total early apoptotic cells by Annexin V-FITC/propidium iodide staining based flow cytometry (reference value: 3.07%); type: functional
HeLa = experiment: Cytotoxicity against human HeLa cells assessed as reduction in cell viability after 72 hrs by MTT assay; type: functional, cell-based
HL-60 = experiment: Cytotoxicity against human HL60 cells assessed as reduction in cell viability after 72 hrs by MTT assay; type: functional, cell-based; conditions: HL-60, 72 h
K562 [16] = experiment: Induction of apoptosis in human K562 cells assessed as gated viable cells by Annexin V-FITC/propidium iodide staining based flow cytometry (reference value: 95.78%); type: functional
A549 = experiment: Cytotoxicity against human A549 cells assessed as reduction in cell viability after 72 hrs by MTT assay; type: functional, cell-based; conditions: A549, 72 h
K562 [17] = experiment: Cell cycle arrest in human K562 cells assessed as accumulation at sub G1 phase at IC50 after 72 hrs by propidium iodide staining based flow cytometry (reference value: 1.48%); type: functional
K562 [18] = experiment: Induction of apoptosis in human K562 cells assessed as total late apoptotic cells by Annexin V-FITC/propidium iodide staining based flow cytometry (reference value: 0.77%); type: functional
K562 [19] = experiment: Cell cycle arrest in human K562 cells assessed as total cell levels at G2/M phase at IC50 after 72 hrs by propidium iodide staining based flow cytometry (reference value: 14.31%); type: functional
MCF7 = experiment: Cytotoxicity against human MCF7 cells assessed as reduction in cell viability after 72 hrs by MTT assay; type: functional, cell-based; conditions: MCF7, 72 h
K562 [20] = experiment: Induction of apoptosis in human K562 cells assessed as total viable cells by Annexin V-FITC/propidium iodide staining based flow cytometry (reference value: 92.45%); type: functional
K562 [21] = experiment: Induction of apoptosis in human K562 cells assessed as increase in Bax expression level by Western blot analysis; type: functional, cell-based; method in brief: as §1

SMILES | Activity (K562 [1]) | pIC50 (K562 [2]) | Activity (K562 [3]) | pIC50 (MDA-MB-231) | pIC50 (MRC5) | Activity (K562 [4]) | Activity (K562 [5]) | Activity (K562 [6]) | Activity (K562 [7]) | Activity (K562 [8]) | Activity (K562 [9]) | pIC50 (Jurkat) | pIC50 (Raji) | Activity (K562 [10]) | Activity (K562 [11]) | Activity (K562 [12]) | Activity (K562 [13]) | Activity (K562 [14]) | Activity (K562 [15]) | pIC50 (HeLa) | other results
O=C1C=C[C@]2(C[C@H](OC(=O)/C=C/c3ccccc3)[C@@H](c3ccccc3)O2)O1 | 14.21% | 4.68 | 4.06% | 5.26 | < 4.00 | 0.05% | 79.11% | 25.37% | 0.09% | 23.78% | 31.55% | 6.68 | 5.18 | Active | 4.92% | 83.35% | 28.7% | 16.04% | 59.12% | 5.94 | pIC50 (HL-60): 5.00; Activity (K562 [16]): 15.88%; pIC50 (A549): 4.84; Activity (K562 [17]): 28.63%; Activity (K562 [18]): 3.27%; Activity (K562 [19]): 21.08%; pIC50 (MCF7): 5.78; Activity (K562 [20]): 3.9%; Activity (K562 [21]): Active
O=C1C=C[C@@]2(C[C@H](O)[C@H](c3ccccc3)O2)O1 | 15.11% | 6.27 | 0.67% | < 4.00 | < 4.00 | 1.15% | 6.15% | 0.87% | 4.62% | 17.58% | 52.34% | 6.02 | 5.57 | Active | 7.48% | 10.05% | 50.77% | 28.98% | 1.53% | 5.34 | pIC50 (HL-60): 6.72; Activity (K562 [16]): 81.75%; pIC50 (A549): 4.50; Activity (K562 [17]): 1.1%; Activity (K562 [18]): 1.86%; Activity (K562 [19]): 13.99%; pIC50 (MCF7): 5.71; Activity (K562 [20]): 20.34%; Activity (K562 [21]): Active
COc1ccc(/C=C/C(=O)O[C@H]2C[C@]3(C=CC(=O)O3)O[C@H]2c2ccccc2)cc1 | 37.38% | 4.89 | 3.76% | 5.58 | < 4.00 | 0.36% | 5.39% | 3.06% | 0.37% | 27.85% | 27.14% | 4.85 | 5.06 | inactive | 0.78% | 2.28% | 24.97% | 41.6% | 5.27% | 4.89 | pIC50 (HL-60): 5.06; Activity (K562 [16]): 93.46%; pIC50 (A549): 5.80; Activity (K562 [17]): 3.41%; Activity (K562 [18]): 0.76%; Activity (K562 [19]): 25.02%; pIC50 (MCF7): 4.95; Activity (K562 [20]): 91.39%; Activity (K562 [21]): Active
O=C1C=C[C@@]2(C[C@H](OC(=O)/C=C/c3ccccc3)[C@@H](c3ccccc3)O2)O1 | 21.87% | 4.69 | 4.12% | 5.46 | < 4.00 | 0.02% | 82.46% | 54.83% | 0.03% | 5.34% | 14.63% | 4.06 | 5.62 | Active | 4.67% | 86.01% | 13.85% | 23.1% | 68.98% | 6.24 | pIC50 (HL-60): 5.25; Activity (K562 [16]): 12.84%; pIC50 (A549): 4.55; Activity (K562 [17]): 56.93%; Activity (K562 [18]): 3.48%; Activity (K562 [19]): 5.03%; pIC50 (MCF7): 6.24; Activity (K562 [20]): 2.12%; Activity (K562 [21]): Active
